ChEMBL document CHEMBL1136122, “Are 5'-O-carbamate-2',3'-dideoxythiacytidine new anti-HIV and anti-HBV nucleoside drugs or prodrugs?” (Bioorg Med Chem Lett, 2003)

Assays:
[1] = test system: MT4; assay: In vitro concentration required to cause death of uninfected MT-4 cell; type: functional; conditions: Homo sapiens
[2] = In vitro concentration required to inhibit the HIV-1 LA1 replication on PBMCs cell (peripheral blood mononuclear cells); type: functional, cell-based; conditions: Homo sapiens, PBMC
Procedure, shortened: (§1)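 EC50 is reported with standard deviation. In MT-4 cells it is 50% protection from HIV-1 cytopathicity. In PBMCs it is 50% inhibition of HIV-1 replication.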

[3] = In vitro concentration required to cause death of uninfected PBMCs cell (peripheral blood mononuclear cells); type: functional; conditions: Homo sapiens, PBMC
[4] = test system: MT4; assay: In vitro concentration required to inhibit the cytopathicity of HIV-1 IIIB on MT-4 cell; type: functional, cell-based; conditions: Homo sapiens; procedure, shortened: as §1
[5] = test system: HepG2; assay: In vitro concentration required to inhibit HBV DNA secretion by HepG2.2.15 transfected by HBV; type: functional, cell-based; conditions: Homo sapiens
Procedure, shortened: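 Used HepG2.2.15 cells stably transfected with HBV, following a standard procedure. EC50 is the concentration giving 50% inhibition of HBV DNA secretion, reported with standard deviation.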

[6] = Selectivity (CC50/EC50) for death of uninfected MT4 cell to that of inhibition of cytopathicity of HIV-1 IIIB on MT-4 cell; type: functional
[7] = Selectivity (CC50/EC50) for death of uninfected PBMCs to that of inhibition of […] of HIV-1 LA1 on PBMCs (peripheral blood mononuclear cells); type: functional
[8] = test system: MT4; assay: In vitro concentration required to inhibit the cytopathicity of HIV-1 IIIB on MT-4 cell; NA=no activity; type: functional, cell-based, Homo sapiens; procedure, shortened: as §1

Row | SMILES | CC50 [1] | EC50 [2] | CC50 [3] | EC50 [4] | EC50 [5] | SI [6] | SI [7] | EC50 [8]
1 | Nc1ccn(C2CSC(COC(=O)NCCCCO)O2)c(=O)n1 (centres undefined) | > 217 µM | > 10 µM | > 10 µM | > 200 µM | 5 µM |  |  | 
2 | CCOP(=O)(CNC(=O)OCC1OC(n2ccc(N)nc2=O)CS1)OCC (centres undefined) | > 233 µM | 10 µM | > 10 µM | 126 µM | > 5 µM | >2 | >1 | 
3 | NCCCCNC(=O)OCC1OC(n2ccc(N)nc2=O)CS1 (centres undefined) | > 218 µM | 10 µM | > 10 µM | 15 µM | 1 µM | >14 | >1 | 
4 | NCCCNC(=O)OCC1OC(n2ccc(N)nc2=O)CS1 (centres undefined) | > 282 µM | 1 µM | > 10 µM | 27 µM | 1 µM | >10 | >10 | 
5 | CCCCNC(=O)OCC1OC(n2ccc(N)nc2=O)CS1 (centres undefined) | > 283 µM | 5 µM | > 10 µM | 26 µM | 1 µM | >11 | >2 | 
6 | CCCNC(=O)OCC1OC(n2ccc(N)nc2=O)CS1 (centres undefined) | > 285 µM | 10 µM | > 10 µM | 32 µM | 5 µM | >9 | >1 | 
7 | Nc1ccn(C2CSC(COC(=O)NCCCCCCO)O2)c(=O)n1 (centres undefined) | > 208 µM | 10 µM | > 10 µM | 75 µM | 5 µM | >3 | >1 | 
8 | Nc1ccn(C2CSC(COC(=O)NCP(=O)(O)O)O2)c(=O)n1 (centres undefined) | > 322 µM | > 10 µM | > 10 µM |  | 5 µM |  |  | Not Active
9 | NCCCOC(=O)OCC1OC(n2ccc(N)nc2=O)CS1 (centres undefined) | > 17 µM | 0.01 µM | > 10 µM | 0.3 µM | 0.5 µM | >57 | >1000 | 
10 | NCCCCOC(=O)OCC1OC(n2ccc(N)nc2=O)CS1 (centres undefined) | > 218 µM | 0.1 µM | > 10 µM | 0.8 µM | 1 µM | >260 | > 100 | 
11 | Nc1ccn(C2CSC(COC(=O)NCCCO)O2)c(=O)n1 (centres undefined) | > 281 µM | > 10 µM | > 10 µM | > 254 µM | 1 µM |  | >1 | 
12 | Nc1ccn([C@@H]2CS[C@H](CO)O2)c(=O)n1 [LAMIVUDINE] | > 44 µM | 0.01 µM | > 10 µM | 0.4 µM | 0.4 µM | >107 | >1000 | 
